pEC50, pIC50: −log10 of the molar value. ≈ marks a conversion by molar mass, not a printed value. Calls of active or inactive are those of the source. The rule behind the calls is not given here.
Key:
NIH3T3 = test: Cytotoxicity against mouse NIH/3T3 cells after 48 hrs by SRB assay; assay type: cell-based; conditions: NIH3T3, 48 h
Bacillus cereus = test: Antibacterial activity against Bacillus cereus after 24 hrs by agar dilution method; assay type: functional
[1] = tested on: Staphylococcus epidermidis; test: Antibacterial activity against Staphylococcus albus after 24 hrs by agar dilution method; assay type: functional
Staphylococcus aureus = test: Antibacterial activity against Staphylococcus aureus after 24 hrs by agar dilution method; assay type: functional
Pseudomonas aeruginosa = test: Antibacterial activity against Pseudomonas aeruginosa after 24 hrs by agar dilution method; assay type: functional
Escherichia coli = test: Antibacterial activity against Escherichia coli after 24 hrs by agar dilution method; assay type: functional
A549 [2] = test: Antioxidant activity in human A549 cells assessed as protection against H2O2-induced cell death at 50 to 100 uM preincubated for 1 hr prior to H2O2-challenge measured after 24 hrs by SRB assay; assay type: functional, cell-based
A549 [3] = test: Antioxidant activity in human A549 cells assessed as inhibition of AAPH-induced oxidative stress at 100 uM after 2 hrs by flow cytometric analysis relative to control; assay type: functional; conditions: A549, 2 h
Method in brief: (§1)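 A549 cells pretreated with AAPH 1 h to induce ROS stress, then compound added; intracellular ROS (hydrogen peroxides, hydroxyl radicals) quantified with DCFH-DA, by fluorescence imaging (×200) or flow cytometry; one representative of three independent experiments.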

A549 [4] = test: Antioxidant activity in human A549 cells assessed as inhibition of AAPH-induced oxidative stress at 50 uM after 2 hrs by flow cytometric analysis relative to control; assay type: functional; conditions: A549, 2 h; method in brief: as §1
A549 [5] = test: Antioxidant activity in human A549 cells assessed as decrease in AAPH-induced oxidative stress after 2 hrs by DCFH-DA staining-based fluorescent microscopic analysis; assay type: functional, cell-based; method in brief: as §1
[6] = Antioxidant activity assessed as ferric ion reducing ability after 20 mins by spectrophotometric analysis; assay type: functional
[7] = tested on: Radical scavenging activity; test: Antioxidant activity assessed as DPPH radical scavenging activity after 30 mins by spectrophotometric analysis; assay type: functional
Method in brief: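 DPPH radical bleaching followed as loss of absorbance at 517 nm; IC50 derived; mean ± SD, n = 3.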

[8] = Antioxidant activity assessed as hydroxyl radical scavenging activity after 1 hr by spectrophotometric analysis; assay type: functional
[9] = Antioxidant activity assessed as superoxide radical anion scavenging activity by spectrophotometric analysis; assay type: functional
[10] = Antioxidant activity assessed as ferric ion reducing ability at 1 to 50 uM after 20 mins by spectrophotometric analysis; assay type: functional

Row | MIC (Bacillus cereus) [µM] | MIC [1] [µM] | MIC (Staphylococcus aureus) [µM] | MIC (Pseudomonas aeruginosa) [µM] | MIC (Escherichia coli) [µM] | pEC50 [7] | pEC50 [8] | pEC50 [9] | SMILES | pIC50 (NIH3T3) | MBC (Escherichia coli) [µM] | Activity (A549 [2]) | inhibition at 100 µM (A549 [3]) [%] | inhibition at 50 µM (A549 [4]) [%] | Activity (A549 [5]) | Activity [6] | MBC (Bacillus cereus) [µM] | MBC (Staphylococcus aureus) [µM] | Activity [10]
1 | > 200 | > 200 | > 200 | > 200 | 12.5 (≈ 3.2 µg/mL) | 4.57 | 4.34 | < 3.70 | COc1cc(O)ccc1-c1nc2cc(O)ccc2[nH]1 | < 3.70 | 25 (≈ 6.41 µg/mL) | Active | 70.4 | 25.3 | Active | Dose-dependent effect | – | – | –
2 | 25 (≈ 6.06 µg/mL) | > 200 | 0.78 (≈ 0.189 µg/mL) | > 200 | > 200 | 4.59 | < 3.70 | < 3.70 | Oc1cc(O)cc(-c2nc3cc(O)ccc3[nH]2)c1 | < 3.70 | – | – | – | – | – | Dose-dependent effect | 25 (≈ 6.06 µg/mL) | 0.78 (≈ 0.189 µg/mL) | Active
3 | 50 (≈ 11.3 µg/mL) | > 200 | 1.56 (≈ 0.353 µg/mL) | > 200 | > 200 | 4.47 | 3.80 | < 3.70 | Oc1ccc(-c2nc3cc(O)ccc3[nH]2)cc1 | < 3.70 | – | – | – | – | – | Dose-dependent effect | 50 (≈ 11.3 µg/mL) | 1.56 (≈ 0.353 µg/mL) | Active
4 | 50 (≈ 10.5 µg/mL) | > 200 | 1.56 (≈ 0.328 µg/mL) | > 200 | 100 (≈ 21 µg/mL) | 4.38 | < 3.70 | < 3.70 | Oc1ccc2[nH]c(-c3ccccc3)nc2c1 | < 3.70 | > 200 | – | – | – | – | Dose-dependent effect | 100 (≈ 21 µg/mL) | 1.56 (≈ 0.328 µg/mL) | Active
5 | 50 (≈ 13.5 µg/mL) | > 200 | 0.39 (≈ 0.105 µg/mL) | > 200 | 12.5 (≈ 3.38 µg/mL) | 4.49 | < 3.70 | < 3.70 | COc1ccc(-c2nc3cc(O)ccc3[nH]2)c(OC)c1 | < 3.70 | 25 (≈ 6.76 µg/mL) | – | – | – | – | Dose-dependent effect | 50 (≈ 13.5 µg/mL) | 0.39 (≈ 0.105 µg/mL) | Active
